IC50, Efficacy and EC50 data for 23 compounds are collected here from ChEMBL document CHEMBL1143988, “11-(pyridinylphenyl)steroids--a new class of mixed-profile progesterone agonists/antagonists” (Bioorg Med Chem, 2008).

A value given as a limit tells only on which side of the number the result lay.

Format in all cases: functional, cell-based
Assay [1] deals with T1, Progesterone receptor (Homo sapiens, UniProt P06401).
T1 sequence (P06401 whole entry): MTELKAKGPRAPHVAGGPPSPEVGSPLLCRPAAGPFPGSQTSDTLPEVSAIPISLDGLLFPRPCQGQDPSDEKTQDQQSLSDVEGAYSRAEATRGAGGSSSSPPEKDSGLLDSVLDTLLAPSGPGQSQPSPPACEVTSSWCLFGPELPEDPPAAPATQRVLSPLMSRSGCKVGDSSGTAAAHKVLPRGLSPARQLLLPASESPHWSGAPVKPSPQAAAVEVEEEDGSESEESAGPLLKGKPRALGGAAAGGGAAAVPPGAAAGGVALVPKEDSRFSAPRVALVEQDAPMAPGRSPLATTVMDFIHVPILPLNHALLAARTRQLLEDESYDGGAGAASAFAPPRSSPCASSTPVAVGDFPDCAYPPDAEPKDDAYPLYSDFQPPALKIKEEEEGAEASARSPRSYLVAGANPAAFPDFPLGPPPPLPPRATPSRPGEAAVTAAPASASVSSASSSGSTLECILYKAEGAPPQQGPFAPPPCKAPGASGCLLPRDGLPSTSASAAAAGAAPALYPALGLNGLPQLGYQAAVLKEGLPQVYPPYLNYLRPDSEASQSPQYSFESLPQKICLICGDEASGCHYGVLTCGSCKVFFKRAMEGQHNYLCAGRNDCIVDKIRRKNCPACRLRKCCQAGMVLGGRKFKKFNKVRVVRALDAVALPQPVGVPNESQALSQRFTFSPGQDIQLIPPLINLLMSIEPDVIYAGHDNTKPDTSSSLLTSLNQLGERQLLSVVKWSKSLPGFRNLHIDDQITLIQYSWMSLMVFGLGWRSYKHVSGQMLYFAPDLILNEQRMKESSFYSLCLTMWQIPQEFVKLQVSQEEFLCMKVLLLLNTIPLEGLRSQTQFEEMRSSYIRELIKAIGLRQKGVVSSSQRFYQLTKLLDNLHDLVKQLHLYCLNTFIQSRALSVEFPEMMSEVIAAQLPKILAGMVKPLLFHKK
The experiment in a line: Antagonist activity at human PRB expressed in CHO cells assessed as inhibition of Org 2058 induced-transactivation. Summed up:
(§1)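 PR-B-mediated luciferase transactivation antagonist mode, run in the same setting as the agonist assay, with 0.1 nM Org 2058 as inducer; IC50 taken from inhibition of luciferase induction. Efficacy given relative to the antagonist Org 31710, whose effect is set to 100%.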

The target in assay [2] is T2, Progesterone receptor (Homo sapiens) (UniProt P06401).
T2 sequence (whole entry): T1 sequence (P06401 whole entry)
The assay can be described thus: (§2) Antagonist activity at human PRB expressed in CHO cells assessed as inhibition of Org 2058 induced-transactivation relative to Org 31710. In short, it runs like this: as §1

The target of assay [3] is T2, Progesterone receptor (Homo sapiens). The experiment in a line: Agonist activity at human PRB expressed in CHO cells relative to Org 2058.
Assay [4] addresses T1, Progesterone receptor. The experiment in a line: Agonist activity at human PRB expressed in CHO cells.
Assay [5] has as its target T1, Progesterone receptor. The description is as §2. In short, it runs like this:
as §1

As for `CC[C@@H]1C[C@H]2[C@@H]3CCC4=CC(=O)CCC4=C3[C@@H](c3ccc(-c4ccc(OC)nc4)cc3)C[C@]2(C)[C@H]1C(=O)C1CC1`, the IC50 (commonly the concentration that inhibits the measured activity by half) on Progesterone receptor [1] was determined as 7.89 nM. Also, the figures for the Efficacy in assay [2] and in assay [3] were 52% and 42%, respectively.

For the compound `C[C@@H]1C[C@H]2[C@@H]3CCC4=CC(=O)CCC4=C3[C@@H](c3ccc(-c4cnc5ccccc5c4)cc3)C[C@]2(C)[C@H]1C(=O)C1CC1`, the IC50 on Progesterone receptor [1] was 3.14 nM. Moreover, the Efficacy in assay [2] amounted to 24%; in assay [3], 50%.

Regarding `CC(=O)O[C@]1(C(C)=O)CC[C@H]2[C@@H]3CCC4=CC(=O)CCC4=C3[C@@H](c3ccc(N(C)C)cc3)C[C@@]21C` [ULIPRISTAL ACETATE], on Progesterone receptor [1], the IC50 was found to be 0.2 nM. The EC50 (usually the concentration that produces a half-maximal response) on Progesterone receptor [4] is above 100 nM. The Efficacy in assay [2] is 100%.

Turning to `C[C@@H]1C[C@H]2[C@@H]3CCC4=CC(=O)CCC4=C3[C@@H](c3ccc(-c4cnccn4)cc3)C[C@]2(C)[C@H]1C(=O)C1CC1`, on Progesterone receptor [1], the IC50 stood at 1.3 nM. Further, the Efficacy in assay [2] is 35%; in assay [3] it was 54%.

Regarding `CC[C@@H]1C[C@H]2[C@@H]3CCC4=CC(=O)CCC4=C3[C@@H](c3ccc(-c4cccnc4)cc3)C[C@]2(C)[C@H]1C(=O)C1CC1`, at Progesterone receptor [1], the IC50 is 0.6 nM. Besides, the Efficacy is 53% in assay [2] and 34% in assay [3].

`C[C@@H]1C[C@H]2[C@@H]3CCC4=CC(=O)CCC4=C3[C@@H](c3ccc(-c4cccnc4)cc3)C[C@]2(C)[C@H]1C(=O)C1CC1`: at Progesterone receptor [1], the IC50 was 0.27 nM. Besides, the Efficacy in assay [2] came to 46%; in assay [3], 49%.

Regarding `C=C[C@@H]1C[C@H]2[C@@H]3CCC4=CC(=O)CCC4=C3[C@@H](c3ccc(-c4ccc(OC)nc4)cc3)C[C@]2(C)[C@H]1C(=O)C1CC1`, the IC50 at Progesterone receptor [1] was 0.98 nM. Also, the Efficacy is 45% in assay [2] and 41% in assay [3].

In the case of `CN(C)c1ccc([C@H]2C[C@@]3(C)[C@@H](CC[C@@]34CCCC4=O)[C@@H]3CCC4=CC(=O)CCC4=C32)cc1`, the IC50 on Progesterone receptor [5] came out at 0.2 nM.

`C[C@]12C[C@H](c3ccc(-c4cccnc4)cc3)C3=C4CCC(=O)C=C4CC[C@H]3[C@@H]1CC[C@@H]2C(=O)C1CC1`: on Progesterone receptor [1], the IC50 was 0.75 nM. For the same compound, the Efficacy came out at 66% in assay [2] and 36% in assay [3].

Turning to `C[C@]12C[C@H](c3ccc(-c4cccnc4)cc3)C3=C4CCC(=O)C=C4CC[C@H]3[C@@H]1CC[C@]2(C)C(=O)C1CC1`, the IC50 at Progesterone receptor [1] amounted to 0.13 nM. The Efficacy in assay [2] is 58%; in assay [3] it was 38%.

Regarding `C[C@@H]1C[C@H]2[C@@H]3CCC4=CC(=O)CCC4=C3[C@@H](c3ccc(-c4ncccn4)cc3)C[C@]2(C)[C@H]1C(=O)C1CC1`, the IC50 on Progesterone receptor [1] was found to be 3.25 nM. In addition, the Efficacy in assay [2] is above 27%; in assay [3], 52%.

On to `C=C1CCO[C@]12CC[C@H]1[C@@H]3CCC4=CC(=O)CCC4[C@H]3[C@@H](c3ccc(N(C)C)cc3)C[C@@]12C` (stereo partly drawn), for which the IC50 at Progesterone receptor [5] worked out at 0.2 nM.

With `COc1ccc(-c2ccc([C@H]3C[C@]4(C)[C@@H](C(=O)C5CC5)CC[C@H]4[C@@H]4CCC5=CC(=O)CCC5=C43)cc2)cn1`, the IC50 at Progesterone receptor [1] was determined as 0.43 nM. The values for the Efficacy in assay [2] and in assay [3] were 57% and 28%, respectively.

For the compound `C[C@@H]1C[C@H]2[C@@H]3CCC4=CC(=O)CCC4=C3[C@@H](c3ccc(-c4ccc(F)nc4)cc3)C[C@]2(C)[C@H]1C(=O)C1CC1`, at Progesterone receptor [1], the IC50 was 8.48 nM. Also, the figures for the Efficacy in assay [2] and in assay [3] were 50% and 51%, respectively.

For the compound `COc1ccc(-c2ccc([C@H]3C[C@@]4(C)[C@@H](C[C@@H](C)[C@@H]4C(=O)C4CC4)[C@@H]4CCC5=CC(=O)CCC5=C43)cc2)cn1`, the IC50 at Progesterone receptor [1] is 0.63 nM. Further, the Efficacy is 59% in assay [2] and 42% in assay [3].

Take `C[C@@H]1C[C@H]2[C@@H]3CCC4=CC(=O)CCC4=C3[C@@H](c3ccc(-c4ccnnc4)cc3)C[C@]2(C)[C@H]1C(=O)C1CC1`: the IC50 at Progesterone receptor [1] was 3.64 nM. On Progesterone receptor [4], this compound displayed an EC50 of 0.36 nM. Moreover, the Efficacy in assay [2] was 37%; in assay [3], 51%.

In the case of `C[C@@H]1C[C@H]2[C@@H]3CCC4=CC(=O)CCC4=C3[C@@H](c3ccc(-c4ccncc4)cc3)C[C@]2(C)[C@H]1C(=O)C1CC1`, the IC50 on Progesterone receptor [1] came to 2.5 nM. For the same compound, the Efficacy was 27% in assay [2] and 56% in assay [3].

In the case of `C=C[C@@H]1C[C@H]2[C@@H]3CCC4=CC(=O)CCC4=C3[C@@H](c3ccc(-c4cccnc4)cc3)C[C@]2(C)[C@H]1C(=O)C1CC1`, the IC50 at Progesterone receptor [1] stood at 0.61 nM. Further, the values for the Efficacy in assay [2] and in assay [3] were 38% and 47%, respectively.

`C[C@]12C[C@H](c3ccc(-c4cccnc4)cc3)C3=C4CCC(=O)C=C4CC[C@H]3[C@@H]1CCC21CCCC1=O` (stereo partly drawn): the IC50 at Progesterone receptor [1] is 0.33 nM. A half-maximal response on Progesterone receptor [4] (EC50) required 0.29 nM. For the same compound, the Efficacy came to 71% in assay [2] and 17% in assay [3].

Turning to `COc1ccc(-c2ccc([C@H]3C[C@@]4(C)[C@@H](CCC45CCCC5=O)[C@@H]4CCC5=CC(=O)CCC5=C43)cc2)cn1` (stereo partly drawn), the IC50 at Progesterone receptor [1] turned out to be 0.55 nM. This compound also returned an EC50 at Progesterone receptor [4] of 0.15 nM. Also, the Efficacy in assay [2] is 62%; in assay [3] it was 20%.

For `COC[C@]1(OC)CC[C@H]2[C@@H]3CCC4=CC(=O)CCC4=C3[C@@H](c3ccc(/C=N/O)cc3)C[C@@]21C` [ASOPRISNIL], on Progesterone receptor [1], the IC50 turned out to be 0.2 nM. Also, at Progesterone receptor [4], the EC50 was above 100 nM. Besides, in assay [2], the Efficacy was 97%.

On to `C[C@@H]1C[C@H]2[C@@H]3CCC4=CC(=O)CCC4=C3[C@@H](c3ccc(-c4ccc(Cl)nc4)cc3)C[C@]2(C)[C@H]1C(=O)C1CC1`, for which the IC50 on Progesterone receptor [1] was found to be 0.47 nM. Further, the Efficacy is 43% in assay [2] and 47% in assay [3].

In the case of `C[C@@H]1C[C@H]2[C@@H]3CCC4=CC(=O)CCC4=C3[C@@H](c3ccc(-c4ccccn4)cc3)C[C@]2(C)[C@H]1C(=O)C1CC1`, the IC50 on Progesterone receptor [1] is 14.8 nM. The Efficacy is 33% in assay [2] and 49% in assay [3].
